According to ChEMBL document CHEMBL1142961, “Novel selective inhibitors of the zinc plasmodial aminopeptidase PfA-M1 as potential antimalarial agents” (J Med Chem, 2007):

What was measured:
[1] = biological target: T1, Aminopeptidase N (Plasmodium falciparum FcB1/Columbia) (UniProt O96935); assay: Inhibition of Plasmodium falciparum FcB1 M1 aminopeptidase at 10 uM
T1 sequence (whole entry): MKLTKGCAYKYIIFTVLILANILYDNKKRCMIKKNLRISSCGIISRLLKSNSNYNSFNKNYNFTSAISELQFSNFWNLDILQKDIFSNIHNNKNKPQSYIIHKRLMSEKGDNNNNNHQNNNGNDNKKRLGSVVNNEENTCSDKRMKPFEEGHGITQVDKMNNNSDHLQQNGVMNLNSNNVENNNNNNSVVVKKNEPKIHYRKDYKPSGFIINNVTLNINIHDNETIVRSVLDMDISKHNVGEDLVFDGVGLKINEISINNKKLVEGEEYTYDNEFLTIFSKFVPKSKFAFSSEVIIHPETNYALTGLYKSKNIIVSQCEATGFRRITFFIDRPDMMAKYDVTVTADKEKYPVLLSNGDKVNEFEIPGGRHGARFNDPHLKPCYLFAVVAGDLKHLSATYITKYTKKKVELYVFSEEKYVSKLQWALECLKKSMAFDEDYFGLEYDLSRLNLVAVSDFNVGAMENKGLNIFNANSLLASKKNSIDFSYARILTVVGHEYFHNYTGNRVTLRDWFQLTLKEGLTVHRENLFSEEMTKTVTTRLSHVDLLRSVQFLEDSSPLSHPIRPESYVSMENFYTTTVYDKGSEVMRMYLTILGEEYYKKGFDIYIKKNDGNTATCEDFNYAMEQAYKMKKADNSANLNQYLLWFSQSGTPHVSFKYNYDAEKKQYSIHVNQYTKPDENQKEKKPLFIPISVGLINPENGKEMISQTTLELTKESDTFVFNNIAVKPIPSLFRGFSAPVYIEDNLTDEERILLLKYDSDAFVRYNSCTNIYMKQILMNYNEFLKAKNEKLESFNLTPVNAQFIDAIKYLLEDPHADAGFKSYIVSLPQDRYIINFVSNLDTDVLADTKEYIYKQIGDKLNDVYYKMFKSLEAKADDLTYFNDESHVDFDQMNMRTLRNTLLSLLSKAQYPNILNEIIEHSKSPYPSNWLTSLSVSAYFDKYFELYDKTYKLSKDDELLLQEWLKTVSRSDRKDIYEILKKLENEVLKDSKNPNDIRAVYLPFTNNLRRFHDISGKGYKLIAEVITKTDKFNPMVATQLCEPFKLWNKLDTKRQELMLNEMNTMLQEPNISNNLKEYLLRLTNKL
Outline: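 Native enzyme purified from P. falciparum FcB1, diluted 10-fold in 25 mM Tris-HCl pH 7.4. Preincubated with inhibitor for 10 min at room temperature, then Leu-pNA substrate added (0.3 mM stock, Km 0.099 mM). Kinetics followed at 405 nm at room temperature. Initial velocities normalized to a no-inhibitor control. Single-point screen at 10 µM; IC50 from velocity versus inhibitor concentration curves. Bestatin used as reference.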

[2] = biological target: T2, Aminopeptidase N (Sus scrofa) (UniProt P15145); assay: Inhibition of pig kidney microsomal APN at 10 uM
T2 sequence (whole entry): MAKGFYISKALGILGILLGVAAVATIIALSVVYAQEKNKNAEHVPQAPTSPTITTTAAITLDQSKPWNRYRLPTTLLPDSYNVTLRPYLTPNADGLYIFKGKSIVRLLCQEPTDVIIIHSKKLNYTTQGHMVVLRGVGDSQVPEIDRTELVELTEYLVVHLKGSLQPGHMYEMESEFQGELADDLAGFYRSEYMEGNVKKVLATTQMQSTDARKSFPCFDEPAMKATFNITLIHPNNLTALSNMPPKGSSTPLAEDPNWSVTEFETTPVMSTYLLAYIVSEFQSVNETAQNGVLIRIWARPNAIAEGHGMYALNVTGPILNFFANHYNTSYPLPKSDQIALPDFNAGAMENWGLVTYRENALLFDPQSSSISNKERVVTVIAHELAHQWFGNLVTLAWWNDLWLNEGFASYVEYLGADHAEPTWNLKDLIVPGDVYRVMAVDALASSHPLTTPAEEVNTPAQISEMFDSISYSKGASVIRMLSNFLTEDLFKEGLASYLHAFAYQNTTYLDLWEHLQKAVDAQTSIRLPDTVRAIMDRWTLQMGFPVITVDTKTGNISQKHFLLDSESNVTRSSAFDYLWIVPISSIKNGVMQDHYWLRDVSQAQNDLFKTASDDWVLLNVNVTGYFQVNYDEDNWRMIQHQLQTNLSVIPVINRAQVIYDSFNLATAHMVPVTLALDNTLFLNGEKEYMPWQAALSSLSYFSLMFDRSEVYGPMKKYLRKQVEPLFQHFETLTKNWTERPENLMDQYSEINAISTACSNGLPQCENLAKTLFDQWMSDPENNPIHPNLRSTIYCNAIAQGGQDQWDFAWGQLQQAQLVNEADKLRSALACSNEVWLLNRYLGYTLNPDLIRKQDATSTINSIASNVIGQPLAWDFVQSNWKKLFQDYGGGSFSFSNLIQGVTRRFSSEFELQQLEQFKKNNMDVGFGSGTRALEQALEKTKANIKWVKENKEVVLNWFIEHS
Outline: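 Porcine kidney microsomal APN (ammonium sulfate suspension) diluted 600-fold in 25 mM Tris-HCl pH 7.4. Preincubated with inhibitor for 10 min at room temperature, then Leu-pNA added (0.3 mM stock). Hydrolysis followed at 405 nm at room temperature. Rates normalized to a no-inhibitor control. Single point at 10 µM; IC50 from concentration-velocity curves. Bestatin used as reference.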

| Structure (SMILES) | inhibition [1] | inhibition [2] |
| --- | --- | --- |
| NC(C(=O)NO)C(=O)N(CCc1ccccc1)Cc1ccccc1 (stereo unspecified) | 4% | 34% |
| O=C(CC(=O)NCc1cccc(Oc2ccccc2)c1)NO | 44% | 55% |
| CC(C)CC(C(=O)NO)C(=O)N(C)CCCCc1ccccc1 (stereo unspecified) | 2% | 20% |
| CN(Cc1ccccc1)C(=O)C(Cc1ccccc1)C(=O)NO (stereo unspecified) | 45% | 36% |
| CC(C)CC(C(=O)NO)C(=O)N1CCC(n2c(=O)[nH]c3ccccc32)CC1 (stereo unspecified) | 15% | 54% |
| NC(C(=O)NO)C(=O)NCCCCc1ccccc1 (stereo unspecified) | 56% | 42% |
| O=C(NO)C(Cc1ccccc1)C(=O)NC1CCN(Cc2ccccc2)CC1 (stereo unspecified) | 3% | 21% |
| CC(C)CC(C(=O)NO)C(=O)NCc1ccc(C(F)(F)F)cc1 (stereo unspecified) | 24% | 45% |
| CC(C)CC(C(=O)NO)C(=O)NCCC(c1ccccc1)c1ccccc1 (stereo unspecified) | 76% | 102% |
| CC(C)CC(C(=O)NO)C(=O)N1CCN(Cc2ccc3c(c2)OCO3)CC1 (stereo unspecified) | 21% | 19% |
| O=C(NO)C(Cc1cccc(Oc2ccccc2)c1)C(=O)NCc1cccnc1 (stereo unspecified) | 99% | 85% |
| NC(C(=O)NO)C(=O)N1CCC2(CCNc3ccccc3O2)CC1 (stereo unspecified) | -4% | 9% |
| Cc1ccccc1CNC(=O)CC(=O)NO | 32% | 17% |
| O=C(CC(=O)NCCNc1cccc2ccccc12)NO | 0% | 14% |
| O=C(CC(=O)NCc1cccc(-c2ccccc2)c1)NO | 28% | 66% |
| CC(C)CC(C(=O)NO)C(=O)N(CCc1ccccc1)Cc1ccccc1 (stereo unspecified) | 42% | 105% |
| NC(C(=O)NO)C(=O)NCCc1ccccn1 (stereo unspecified) | -7% | 22% |
| O=C(CC(=O)NCc1ccc(Cl)cc1)NO | 10% | 13% |
| O=C(NO)C(Cc1cccc(Oc2ccccc2)c1)C(=O)NC1CCN(Cc2ccccc2)CC1 (stereo unspecified) | 5% | 72% |
| NC(C(=O)NO)C(=O)N1CCN(Cc2ccc3c(c2)OCO3)CC1 (stereo unspecified) | -3% | 23% |

| Structure (SMILES) | inhibition [1] | inhibition [2] |
| --- | --- | --- |
| O=C(CC(=O)NC1CCN(Cc2ccccc2)CC1)NO | -2% | 14% |
| NC(C(=O)NO)C(=O)NCCNc1cccc2ccccc12 (stereo unspecified) | 2% | 16% |
| CN(CCCCc1ccccc1)C(=O)CC(=O)NO | -4% | 11% |
| NC(C(=O)NO)C(=O)NCc1ccc(F)cc1 (stereo unspecified) | 9% | 18% |
| O=C(NO)C(Cc1cccc(Oc2ccccc2)c1)C(=O)N[C@H]1CCN(Cc2ccccc2)C1 (stereo partly specified) | 41% | 86% |
| CC(C)CC(C(=O)NO)C(=O)NC1CCN(Cc2ccccc2)CC1 (stereo unspecified) | 3% | 57% |
| O=C(NO)C(Cc1ccccc1)C(=O)NCc1cccnc1 (stereo unspecified) | -6% | 15% |
| O=C(NO)C(Cc1cccc(Oc2ccccc2)c1)C(=O)NCCC(c1ccccc1)c1ccccc1 (stereo unspecified) | 50% | 59% |
| O=C(NO)C(Cc1ccccc1)C(=O)N(CCc1ccccc1)Cc1ccccc1 (stereo unspecified) | 75% | 56% |
| NC(C(=O)NO)C(=O)NCc1cccnc1 (stereo unspecified) | -6% | 24% |
| CN(CCCCc1ccccc1)C(=O)C(N)C(=O)NO (stereo unspecified) | 12% | 10% |
| O=C(NO)C(Cc1cccc(Oc2ccccc2)c1)C(=O)NCc1cccc(-c2ccccc2)c1 (stereo unspecified) | 41% | 81% |
| O=C(CC(=O)N[C@H]1CCN(Cc2ccccc2)C1)NO | -3% | 19% |
| Cc1ccccc1CNC(=O)C(N)C(=O)NO (stereo unspecified) | 9% | 23% |
| O=C(NO)C(Cc1cccc(Oc2ccccc2)c1)C(=O)N1CCN(Cc2ccc3c(c2)OCO3)CC1 (stereo unspecified) | 97% | 31% |
| NC(C(=O)NO)C(=O)NCCCc1ccccc1 (stereo unspecified) | 64% | 8% |
| CC(C)CC(C(=O)NO)C(=O)N1CCC2(CC1)C(=O)NCN2c1ccccc1 (stereo unspecified) | 7% | 26% |
| CN(CCCNC(=O)CC(=O)NO)c1ccccc1 | 22% | 32% |
| NC(C(=O)NO)C(=O)N[C@H]1CCN(Cc2ccccc2)C1 (stereo partly specified) | 2% | 37% |
| O=C(CC(=O)NCCCCc1ccccc1)NO | 19% | 36% |

| Structure (SMILES) | inhibition [1] | inhibition [2] |
| --- | --- | --- |
| CC(C)CC(C(=O)NO)C(=O)NCCNc1cccc2ccccc12 (stereo unspecified) | 42% | 93% |
| O=C(NO)C(Cc1cccc(Oc2ccccc2)c1)C(=O)NC1Cc2ccccc2C1 (stereo unspecified) | 43% | 72% |
| Cc1ccccc1CNC(=O)C(CC(C)C)C(=O)NO (stereo unspecified) | 88% | 98% |
| NC(C(=O)NO)C(=O)N1CCN(C(c2ccccc2)c2ccccc2)CC1 (stereo unspecified) | -5% | 10% |
| CC(C)CC(C(=O)NO)C(=O)N1CCC2(CCNc3ccccc3O2)CC1 (stereo unspecified) | 16% | 21% |
| O=C(NO)C(Cc1ccccc1)C(=O)N1CCC2(CC1)C(=O)NCN2c1ccccc1 (stereo unspecified) | 40% | 22% |
| CC(C)CN(CCCCc1ccccc1)C(=O)C(Cc1cccc(Oc2ccccc2)c1)C(=O)NO (stereo unspecified) | 36% | 52% |
| O=C(CC(=O)NCc1ccccc1)NO | 2% | 19% |
| O=C(CC(=O)N1CCN(c2ccccc2)CC1)NO | -9% | 11% |
| O=C(CC(=O)N1CCN(C(c2ccccc2)c2ccccc2)CC1)NO | 21% | 14% |
| NC(C(=O)NO)C(=O)NCCC(c1ccccc1)c1ccccc1 (stereo unspecified) | 8% | 62% |
| COc1cccc(CC(C(=O)NO)C(=O)NCc2cccc(Oc3ccccc3)c2)c1 (stereo unspecified) | 68% | 69% |
| NC(C(=O)NO)C(=O)NCc1ccc(Cl)cc1 (stereo unspecified) | 5% | 54% |
| CN(CCCNC(=O)C(N)C(=O)NO)c1ccccc1 (stereo unspecified) | 3% | 18% |
| O=C(NO)C(Cc1ccccc1)C(=O)NCCNc1cccc2ccccc12 (stereo unspecified) | 59% | 76% |
| O=C(CC(=O)N1CCN(Cc2ccccc2)CC1)NO | 8% | 23% |
| CC(C)CC(C(=O)NO)C(=O)NC1Cc2ccccc2C1 (stereo unspecified) | 61% | 93% |
| CC(C)CC(C(=O)NO)C(=O)N1CCN(C(c2ccccc2)c2ccccc2)CC1 (stereo unspecified) | -2% | 19% |
